ChEMBL document CHEMBL4406880, “Design, synthesis, and bioactivity of dihydropyrimidine derivatives as kinesin spindle protein inhibitors” (Bioorg Med Chem, 2019)

Columns and labels:
Type in all cases: functional
DU-145 = assay: Growth inhibition of human DU145 cells incubated for 48 hrs by sulforhodamine B assay; conditions: DU-145, 48 h
In short: (§1)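 NCI-60 five-dose mode: five tenfold dilutions (0.01, 0.1, 1, 10, 100 µM) are applied for 48 h to cells in RPMI 1640 with 5% FBS at 37 °C. Endpoint is TCA fixation with sulforhodamine B read at 515 nm. % growth comes from the 0 h and control absorbances. GI50 is the concentration giving a 50% reduction in net cell growth.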

NCI-H23 = assay: Growth inhibition of human NCI-H23 cells incubated for 48 hrs by sulforhodamine B assay; conditions: NCI-H23, 48 h
In short: (§2)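 NCI-60 five-dose SRB assay in RPMI 1640 with 5% FBS, 37 °C, 5% CO2. Compound given at five tenfold dilutions, 0.01–100 µM, for 48 h. Adherent cells fixed with TCA, suspension cells with 16% final TCA. Bound SRB read at 515 nm and growth calculated against time-zero and untreated controls. GI50 taken from dose–response curves as the concentration giving a 50% decrease in net cell growth.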

IGROV-1 = assay: Growth inhibition of human IGROV1 cells assessed as cell viability at 1 uM incubated for 48 hrs by sulforhodamine B assay; conditions: IGROV-1, 48 h, read-out: Activity
SR = assay: Growth inhibition of human SR cells assessed as cell viability at 0.001 uM incubated for 48 hrs by sulforhodamine B assay relative to control; conditions: read-out: Activity
MOLT-4 = assay: Growth inhibition of human MOLT4 cells incubated for 48 hrs by sulforhodamine B assay; conditions: MOLT-4, 48 h; in short: as §2
UO-31 = assay: Growth inhibition of human UO31 cells assessed as cell viability at 0.1 uM incubated for 48 hrs by sulforhodamine B assay; conditions: UO-31, 48 h, read-out: Activity
SK-MEL-28 [1] = assay: Growth inhibition of human SK-MEL-28 cells assessed as cell viability at 0.001 uM incubated for 48 hrs by sulforhodamine B assay relative to control; conditions: SK-MEL-28, 48 h, read-out: Activity
SF-295 = assay: Growth inhibition of human SF295 cells assessed as cell viability at 0.001 uM incubated for 48 hrs by sulforhodamine B assay relative to control; conditions: SF-295, 48 h, read-out: Activity
MDA-MB-231 = assay: Growth inhibition of human MDA-MB-231 cells assessed as cell viability at 0.1 uM incubated for 48 hrs by sulforhodamine B assay; conditions: MDA-MB-231, 48 h, read-out: Activity
UACC-62 = assay: Growth inhibition of human UACC62 cells assessed as cell viability at 100 uM incubated for 48 hrs by sulforhodamine B assay; conditions: UACC-62, 48 h, read-out: Activity
PC-3 = assay: Growth inhibition of human PC3 cells assessed as cell viability at 0.1 uM incubated for 48 hrs by sulforhodamine B assay; conditions: PC-3, 48 h, read-out: Activity
NCI-H322M = assay: Growth inhibition of human NCI-H322M cells incubated for 48 hrs by sulforhodamine B assay
In short: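 NCI-60 five-dose assay, SRB end-point, same culture conditions. Compound is tested at tenfold dilutions of 0.01, 0.1, 1, 10 and 100 µM for 48 h at 37 °C, with DMSO/PBS vehicle controls. Percentage growth at each concentration is taken against untreated cells and a time-zero plate. GI50 is 50% net growth decrease, TGI is total growth inhibition, and LC50 is 50% loss of initial cells.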

T47D = assay: Growth inhibition of human T47D cells assessed as cell viability at 100 uM incubated for 48 hrs by sulforhodamine B assay; conditions: read-out: Activity
SK-MEL-28 [2] = assay: Growth inhibition of human SK-MEL-28 cells incubated for 48 hrs by sulforhodamine B assay; conditions: SK-MEL-28, 48 h
In short: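 NCI-60 five-dose SRB assay. Cells were exposed for 48 h to tenfold dilutions of 0.01, 0.1, 1, 10 and 100 µM, in RPMI 1640 with 5% FBS. Plates fixed with TCA at the time of drug addition served as the time-zero reference. GI50 is the concentration giving a 50% reduction in net growth. TGI is total growth inhibition. LC50 is a net 50% loss of the initial cells.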

CCRF-CEM = assay: Growth inhibition of human CCRF-CEM cells incubated for 48 hrs by sulforhodamine B assay; in short: as §1
SN12C = assay: Growth inhibition of human SN12C cells assessed as cell viability at 1 uM incubated for 48 hrs by sulforhodamine B assay; conditions: read-out: Activity
EKVX = assay: Growth inhibition of human EKVX cells assessed as cell viability at 100 uM incubated for 48 hrs by sulforhodamine B assay; conditions: read-out: Activity
OVCAR-8 [3] = assay: Growth inhibition of human OVCAR8 cells assessed as cell viability at 100 uM incubated for 48 hrs by sulforhodamine B assay; conditions: OVCAR-8, 48 h, read-out: Activity
LOX IMVI = assay: Growth inhibition of human LOXIMVI cells assessed as cell viability at 0.1 uM incubated for 48 hrs by sulforhodamine B assay; conditions: read-out: Activity
Hs-578T = assay: Growth inhibition of human Hs 578T cells assessed as cell viability at 0.001 uM incubated for 48 hrs by sulforhodamine B assay relative to control; conditions: read-out: Activity
SK-MEL-2 = assay: Growth inhibition of human SK-MEL-2 cells assessed as cell viability at 0.001 uM incubated for 48 hrs by sulforhodamine B assay relative to control; conditions: SK-MEL-2, 48 h, read-out: Activity
OVCAR-8 [4] = assay: Growth inhibition of human OVCAR8 cells assessed as cell viability at 1 uM incubated for 48 hrs by sulforhodamine B assay; conditions: OVCAR-8, 48 h, read-out: Activity
MCF7 = assay: Growth inhibition of human MCF7 cells assessed as cell viability at 0.1 uM incubated for 48 hrs by sulforhodamine B assay; conditions: MCF7, 48 h, read-out: Activity
NCI-H460 = assay: Growth inhibition of human NCI-H460 cells assessed as cell viability at 1 uM incubated for 48 hrs by sulforhodamine B assay; conditions: NCI-H460, 48 h, read-out: Activity
[5] = read-out: LC50 (the source's name)
[6] = read-out: pLC50 (the source's name) (converted)

CC1=C(C(=O)OCc2ccccc2)C(c2ccc3c(c2)OCO3)n2c(nc3ccccc32)N1 (racemic)
GI50 (DU-145; read-out: GI50): 0.59 µM
CC50 (DU-145; [5]): > 100 µM
TGI (DU-145; read-out: TGI): > 100 µM
GI50 (DU-145; read-out: pGI50 (converted)): 0.589 µM
CC50 (DU-145; [6]): > 100 µM
TGI (DU-145; read-out: pTGI): > 100 µM
GI50 (NCI-H23; read-out: GI50): 31.8 µM
LC50 (NCI-H23; read-out: LC50): > 100 µM
TGI (NCI-H23; read-out: TGI): > 100 µM
GI50 (NCI-H23; read-out: pGI50 (converted)): 31.6 µM
LC50 (NCI-H23; read-out: pLC50 (converted)): > 100 µM
TGI (NCI-H23; read-out: pTGI): > 100 µM
viability at 1 µM (IGROV-1): 39%
viability at 0.001 µM (SR): 84%
GI50 (MOLT-4; read-out: GI50): 0.75 µM
CC50 (MOLT-4; [5]): > 100 µM
TGI (MOLT-4; read-out: TGI): > 100 µM
GI50 (MOLT-4; read-out: pGI50 (converted)): 0.759 µM
CC50 (MOLT-4; [6]): > 100 µM
TGI (MOLT-4; read-out: pTGI): > 100 µM
viability at 0.1 µM (UO-31): 93%
viability at 0.001 µM (SK-MEL-28 [1]): 98%
viability at 0.001 µM (SF-295): 87%
viability at 0.1 µM (MDA-MB-231): 98%
viability at 100 µM (UACC-62): 30%
viability at 0.1 µM (PC-3): 91%
LC50 (concentration killing 50% of initial cells) (NCI-H322M; read-out: LC50): > 100 µM
TGI (NCI-H322M; read-out: TGI): > 100 µM
LC50 (concentration killing 50% of initial cells) (NCI-H322M; read-out: pLC50 (converted)): > 100 µM
TGI (NCI-H322M; read-out: pTGI): > 100 µM
viability at 100 µM (T47D): 34%
GI50 (SK-MEL-28 [2]; read-out: GI50): > 100 µM
LC50 (SK-MEL-28 [2]; read-out: LC50): > 100 µM
TGI (SK-MEL-28 [2]; read-out: TGI): > 100 µM
GI50 (SK-MEL-28 [2]; read-out: pGI50 (converted)): > 100 µM
LC50 (SK-MEL-28 [2]; read-out: pLC50 (converted)): > 100 µM
TGI (SK-MEL-28 [2]; read-out: pTGI): > 100 µM
GI50 (CCRF-CEM; read-out: GI50): 0.41 µM
CC50 (CCRF-CEM; [5]): > 100 µM
TGI (CCRF-CEM; read-out: TGI): > 100 µM
GI50 (CCRF-CEM; read-out: pGI50 (converted)): 0.407 µM
CC50 (CCRF-CEM; [6]): > 100 µM
TGI (CCRF-CEM; read-out: pTGI): > 100 µM
viability at 1 µM (SN12C): 42%
viability at 100 µM (EKVX): 29%
viability at 100 µM (OVCAR-8 [3]): 14%
viability at 0.1 µM (LOX IMVI): 93%
viability at 0.001 µM (Hs-578T): 87%
viability at 0.001 µM (SK-MEL-2): 97%
viability at 1 µM (OVCAR-8 [4]): 38%
viability at 0.1 µM (MCF7): 87%
viability at 1 µM (NCI-H460): 10%
